The source made the active and inactive calls. No cut-off for these calls is given here.
Assays:
[1] = target: T1, Protein deacetylase HDAC6 (Homo sapiens, UniProt Q9UBN7); experiment: Inhibition of HDAC6 (unknown origin) using Ac-LeuGlyLy-s(Ac)-AMC as substrate preincubated for 10 mins followed by substrate addition and further incubated for 2 hrs by fluorescence microtiter plate reader assay
T1 sequence (Q9UBN7 whole entry): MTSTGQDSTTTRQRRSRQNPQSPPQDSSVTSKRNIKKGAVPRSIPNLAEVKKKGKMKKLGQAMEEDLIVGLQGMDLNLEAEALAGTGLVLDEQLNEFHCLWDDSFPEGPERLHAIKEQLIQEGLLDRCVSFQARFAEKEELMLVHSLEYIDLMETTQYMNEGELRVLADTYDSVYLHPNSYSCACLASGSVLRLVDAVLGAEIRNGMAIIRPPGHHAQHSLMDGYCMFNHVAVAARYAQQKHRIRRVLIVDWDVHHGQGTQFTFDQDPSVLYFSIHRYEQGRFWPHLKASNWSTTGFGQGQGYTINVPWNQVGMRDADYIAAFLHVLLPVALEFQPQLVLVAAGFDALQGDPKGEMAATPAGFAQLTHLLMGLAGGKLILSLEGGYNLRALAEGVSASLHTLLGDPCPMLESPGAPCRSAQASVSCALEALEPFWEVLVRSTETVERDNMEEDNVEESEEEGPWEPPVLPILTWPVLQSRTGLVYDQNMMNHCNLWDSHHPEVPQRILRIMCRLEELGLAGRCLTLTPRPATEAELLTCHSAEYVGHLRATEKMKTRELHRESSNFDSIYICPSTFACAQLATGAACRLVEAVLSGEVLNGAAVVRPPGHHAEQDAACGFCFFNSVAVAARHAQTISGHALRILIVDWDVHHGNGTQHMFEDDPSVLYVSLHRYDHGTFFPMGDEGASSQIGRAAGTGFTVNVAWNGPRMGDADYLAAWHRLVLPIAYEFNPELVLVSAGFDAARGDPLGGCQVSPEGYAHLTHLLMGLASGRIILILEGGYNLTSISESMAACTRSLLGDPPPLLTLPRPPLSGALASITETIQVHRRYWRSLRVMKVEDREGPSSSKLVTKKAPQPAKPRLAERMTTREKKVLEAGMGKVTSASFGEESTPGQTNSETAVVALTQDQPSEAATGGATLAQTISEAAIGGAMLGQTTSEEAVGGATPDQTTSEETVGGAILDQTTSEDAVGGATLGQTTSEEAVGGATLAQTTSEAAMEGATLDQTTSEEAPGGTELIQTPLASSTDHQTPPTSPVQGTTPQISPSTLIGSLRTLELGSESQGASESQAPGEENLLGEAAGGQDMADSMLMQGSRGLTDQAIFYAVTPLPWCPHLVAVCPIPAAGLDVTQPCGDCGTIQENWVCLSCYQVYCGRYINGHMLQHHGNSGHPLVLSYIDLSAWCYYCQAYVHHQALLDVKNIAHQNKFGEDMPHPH

Histone deacetylase 1 = Histone deacetylase 1 (Homo sapiens, UniProt Q13547); experiment: Inhibition of HDAC1 (unknown origin) using Ac-LeuGlyLys(Ac)-AMC as substrate preincubated for 10 mins followed by substrate addition and further incubated for incubated for 1 hrs by fluorescence microtiter plate reader assay
Histone deacetylase 8 = target: T2, Histone deacetylase 8 (Homo sapiens, UniProt Q9BY41); experiment: Inhibition of HDAC8 (unknown origin) using Ac-LeuGlyLys(tfa)-AMC as substrate preincubated for 10 mins followed by substrate addition and further incubated for incubated for 1 hrs by fluorescence microtiter plate reader assay
T2 sequence (Q9BY41 whole entry): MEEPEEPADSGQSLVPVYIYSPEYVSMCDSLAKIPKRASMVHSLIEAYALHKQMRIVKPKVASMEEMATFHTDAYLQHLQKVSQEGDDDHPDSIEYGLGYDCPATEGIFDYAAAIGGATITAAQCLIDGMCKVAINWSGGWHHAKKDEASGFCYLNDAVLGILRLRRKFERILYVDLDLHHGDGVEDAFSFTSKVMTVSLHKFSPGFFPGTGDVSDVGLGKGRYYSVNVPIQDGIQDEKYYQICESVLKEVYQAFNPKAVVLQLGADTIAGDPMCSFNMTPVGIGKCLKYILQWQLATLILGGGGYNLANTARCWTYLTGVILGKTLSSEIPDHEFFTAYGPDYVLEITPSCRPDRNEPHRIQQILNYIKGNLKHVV

Jurkat = experiment: Antiproliferative activity against human Jurkat cells assessed as inhibition of cell proliferation after 48 hrs by MTT assay; type: functional, cell-based
Procedure, shortened: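 Leukemia/myeloma lines grown in RPMI1640 with 10% FBS at 37 °C, 5% CO2; seeded at 3500–4000 cells/well, cultured overnight, then exposed to serial dilutions for 48 h.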

[2] = target: T3, Protein deacetylase HDAC6 (Homo sapiens) (UniProt Q9UBN7); experiment: Inhibition of HDAC6 in human HL-60 cells assessed as increase in acetylation of alpha tubulin by Western blot analysis; type: cell-based; details: TDE = time-dependent effect
T3 sequence (whole entry): T1 sequence (Q9UBN7 whole entry)
Procedure, shortened: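 HL-60 cells treated 12 h or 24 h, pelleted, lysed in RIPA with 1 mM PMSF on ice 30 min, cleared at 4 °C; lysates run on 12.5% SDS-PAGE, blotted to PVDF, blocked in 5% milk 1 h, probed overnight at 4 °C for acetyl-α-tubulin, acetyl-H3 and GAPDH, secondary 1 h, ECL detection.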

HL-60 [3] = experiment: Induction of mitochondrial membrane potential depolarization in human HL-60 cells at 3 uM by fluorescence assay; type: functional, cell-based; details: time hrs <=24, TDE = time-dependent effect
Procedure, shortened: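 HL-60 cells (1 × 10^6) seeded overnight, exposed to compound or vehicle (0.2% DMSO) for the indicated times, then loaded with TMRE (100 nM) 30 min at 37 °C; washed three times in PBS, fluorescence read at Ex 540/Em 579 nm.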

HL-60 [4] = experiment: Induction of apoptosis in human HL-60 cells assessed as activation of caspase-3 at 3 uM measured by fluorescence assay; type: functional, cell-based
HL-60 [5] = experiment: Induction of apoptosis in human HL-60 cells assessed as viable cells at 3 uM after 48 hrs by Annexin V-FITC/propidium iodide staining based flow cytometric analysis (reference value: 93.4%); type: functional; details: read-out: Activity
Procedure, shortened: (§1)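 HL-60 cells (1 × 10^6/well) exposed 48 h to compound dilutions, collected, PBS-washed, resuspended in Annexin V-FITC binding buffer, stained with propidium iodide and Annexin V-FITC for 15 min, then analysed by flow cytometry.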

HL-60 [6] = experiment: Induction of apoptosis in human HL-60 cells assessed as early apoptotic cells at 3 uM after 48 hrs by Annexin V-FITC/propidium iodide staining based flow cytometric analysis (reference value: […]%); type: functional
HL-60 [7] = experiment: Induction of apoptosis in human HL-60 cells assessed as late apoptotic cells at 3 uM after 48 hrs by Annexin V-FITC/propidium iodide staining based flow cytometric analysis (reference value: 1.45%); type: functional; procedure, shortened: as §1
HL-60 [8] = experiment: Induction of apoptosis in human HL-60 cells assessed as necrotic cells at 3 uM after 48 hrs by Annexin V-FITC/propidium iodide staining based flow cytometric analysis (reference value: 0.017%); type: functional; procedure, shortened: as §1
[9] = Stability of the compound in rabbit plasma assessed as decrease in compound degradation incubated up to 12 hrs by HPLC analysis; type: ADME, cell-free, Oryctolagus cuniculus
Homo sapiens = species: Homo sapiens; experiment: Selectivity ratio of IC50 for HDAC2 (unknown origin) to IC50 for HDAC6 (unknown origin)

Chain of Histone deacetylase 1 (Q13547 whole entry): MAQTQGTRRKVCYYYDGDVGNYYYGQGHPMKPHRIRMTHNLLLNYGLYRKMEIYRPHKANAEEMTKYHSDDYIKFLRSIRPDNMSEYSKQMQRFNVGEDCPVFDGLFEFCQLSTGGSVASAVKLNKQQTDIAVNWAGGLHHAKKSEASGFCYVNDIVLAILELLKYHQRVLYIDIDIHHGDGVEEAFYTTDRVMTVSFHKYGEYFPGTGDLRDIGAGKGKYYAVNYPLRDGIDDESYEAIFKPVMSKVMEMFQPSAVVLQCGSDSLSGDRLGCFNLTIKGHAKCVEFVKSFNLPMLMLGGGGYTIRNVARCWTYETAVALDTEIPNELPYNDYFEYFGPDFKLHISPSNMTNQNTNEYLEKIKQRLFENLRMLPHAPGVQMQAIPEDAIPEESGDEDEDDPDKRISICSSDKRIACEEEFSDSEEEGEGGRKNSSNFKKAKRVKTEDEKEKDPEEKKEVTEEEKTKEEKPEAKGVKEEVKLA

IC50 [1]: 0.0021 µM
IC50 (Histone deacetylase 1): 11.6 µM
IC50 (Histone deacetylase 8): 3.44 µM
IC50 (Jurkat): 9.29 µM
inhibition [2]: Tde
Stabilty [9]: Stable
Ratio IC50 (Homo sapiens): 5860
Compound: O=C(NO)c1ccc(CN2C(=O)C(Cc3ccccc3)N(Cc3cccnc3)C2=O)cc1 (racemic)
Activity (HL-60 [3]): Tde
Activity (HL-60 [4]): Active
viability at 3 µM (HL-60 [5]): 79.4%
Activity (HL-60 [6]): 10.5%
Activity (HL-60 [7]): 10%
Activity (HL-60 [8]): 0.035%

Source: ChEMBL document CHEMBL4842326, “Design, synthesis and biological evaluation of 3, 4-disubstituted-imidazolidine-2, 5-dione derivatives as HDAC6 selective inhibitors” (Eur J Med Chem, 2021)
